The text below walks through data of ChEMBL document CHEMBL1139420, “Antibacterial profile against drug-resistant Staphylococcus epidermidis clinical strain and structure-activity relationship studies of 1H-pyrazolo[3,4-b]pyridine and thieno[2,3-b]pyridine derivatives” (Bioorg Med Chem, 2008).

Converted amounts (≈) assume the structure as drawn. The source made the active and inactive calls. The calls are words filed in the database; no cut-off is given here.

One data set deals with Serratia marcescens. Description: Antibacterial activity against drug-resistant Serratia marcescens clinical isolate assessed as inhibition zone diameter after 24 hrs by antibacterial susceptibility test. The format is functional, organism-based.
Another data set deals with Proteus mirabilis. Description: Antibacterial activity against drug-resistant Proteus mirabilis clinical isolate assessed as inhibition zone diameter after 24 hrs by antibacterial susceptibility test. The format is functional, organism-based.
Another data set has as its system Pseudomonas aeruginosa. Put plainly: Antibacterial activity against drug-resistant Pseudomonas aeruginosa clinical isolate assessed as inhibition zone diameter after 24 hrs by antibacterial susceptibility test. In kind it is functional, organism-based.
A further data set deals with Enterobacter cloacae. Put plainly: Antibacterial activity against drug-resistant Enterobacter cloacae clinical isolate assessed as inhibition zone diameter after 24 hrs by antibacterial susceptibility test. The format is functional, organism-based.
The test system of data set [1] is Acinetobacter calcoaceticus. Put plainly: Antibacterial activity against drug-resistant Acinetobacter calcoaceticus clinical isolate assessed as inhibition zone diameter after 24 hrs by antibacterial susceptibility test. The format is functional, organism-based.
The test system of the next data set is Klebsiella pneumoniae. Put plainly: Antibacterial activity against drug-resistant Klebsiella pneumoniae clinical isolate assessed as inhibition zone diameter after 24 hrs by antibacterial susceptibility test. In kind it is functional, organism-based.
A further data set relates to Enterococcus faecalis. Description: Antibacterial activity against drug-resistant Enterococcus faecalis clinical isolate assessed as inhibition zone diameter after 24 hrs by antibacterial susceptibility test. The format is functional, organism-based.
In data set [2] the test system is Staphylococcus epidermidis. Description: Antibacterial activity against drug-resistant Staphylococcus epidermidis clinical isolate assessed as inhibition zone diameter after 24 hrs by antibacterial susceptibility test. The format is functional.
Data set [3] deals with Staphylococcus epidermidis. Description: Antibacterial activity against drug-resistant Staphylococcus epidermidis clinical isolate after 24 hrs by macro-dilution broth method. In kind it is functional.
Data set [4] can be described thus: Cytotoxicity against human PBMC assessed as cell viability at 700 uM after 3 to 5 days by XTT method. The format is cell-based. The conditions noted are these: PBMC (peripheral blood mononuclear cells), read-out: Activity. The essentials:
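Human PBMCs from healthy donors isolated by density gradient from buffy coats, kept in RPMI 1640 with 10% heat-inactivated FBS, penicillin, streptomycin, 2 mM glutamine, 10 mM Hepes; stimulated 2–3 days with 5 µg/mL PHA, then kept with 5 U/mL IL-2. Compound at 700 µM, 5% CO2, 37 °C; XTT added, OD 450 nm after 2 h; duplicate, at least three times.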

The next data set relates to Escherichia coli. Description: Antibacterial activity against drug-resistant Escherichia coli clinical isolate assessed as inhibition zone diameter after 24 hrs by antibacterial susceptibility test. The format is functional, organism-based.
Data set [5] has as its system Staphylococcus epidermidis. Put plainly: Antibacterial activity against drug-resistant Staphylococcus epidermidis clinical isolate at 10 times MIC. The format is functional, organism-based. The essentials:
(§1)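 Growth-curve assay on fluoro-substituted derivatives (ortho-, meta-, para-F). Logarithmic-phase cultures incubated with compound at 1× and 10× MIC and at 5 mg/mL. Optical density at 560 nm monitored over 6 h and expressed as growth (%) relative to untreated control.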

Data set [6] has as its system Staphylococcus epidermidis. Description: Antibacterial activity against drug-resistant Staphylococcus epidermidis clinical isolate at 16 ug/ml. The format is functional, organism-based.
Data set [7] concerns Staphylococcus epidermidis. Description: Antibacterial activity against drug-resistant Staphylococcus epidermidis clinical isolate at 5 mg/ml. In kind it is functional, organism-based. Summed up:
as §1

`O=C(O)c1cnc2c(cnn2-c2ccccc2)c1Nc1cccc(Br)c1`: the result (with Serratia marcescens; in the data set on Proteus mirabilis; with Pseudomonas aeruginosa; with Enterobacter cloacae; in [1]; with Klebsiella pneumoniae) was inactive. The result with Enterococcus faecalis and with Escherichia coli was inactive. In addition, the “inhibition zone (IZ)” value in [2] is recorded as 17 mm. The compound also showed an MIC in [3] of 16 µg/mL (≈ 39.1 µM). In addition, the viability at 700 µM in [4] is 100%.
Take `Cc1cccc(Nc2c(C(=O)O)cnc3c2cnn3-c2ccccc2)c1`: the outcome (in the data set on Serratia marcescens; with Proteus mirabilis; in the data set with Pseudomonas aeruginosa; in the data set on Enterobacter cloacae; in data set [1]; in the data set with Klebsiella pneumoniae) was inactive. For the same compound, the outcome in the data set with Enterococcus faecalis and with Escherichia coli was inactive. Further, in data set [2], the “inhibition zone (IZ)” value was 16 mm. In data set [3], this compound showed an MIC of 64 µg/mL (≈ 186 µM). Moreover, the viability at 700 µM in [4] was 100%.
Regarding `O=C(O)c1cnc2c(cnn2-c2ccccc2)c1Nc1cccc(F)c1`, the outcome (in the data set with Serratia marcescens; in the data set on Proteus mirabilis; with Pseudomonas aeruginosa; in the data set on Enterobacter cloacae; in data set [1]; in the data set on Klebsiella pneumoniae) was inactive. Moreover, the outcome in the data set on Enterococcus faecalis and with Escherichia coli was inactive. In addition, the result in [5] and in data set [6] was Active. For the same compound, in data set [2], the “inhibition zone (IZ)” value was found to be 20 mm. In [3], this compound registered an MIC of 16 µg/mL (≈ 45.9 µM). Also, the viability at 700 µM in [4] was 100%.
On to `O=C(O)c1cnc2c(cnn2-c2ccccc2)c1Nc1ccc(F)cc1`, for which the outcome (in the data set with Serratia marcescens; with Proteus mirabilis; in the data set with Pseudomonas aeruginosa; in the data set with Enterobacter cloacae; in [1]; in the data set on Klebsiella pneumoniae) was inactive. In addition, the result (with Enterococcus faecalis; in data set [7]; in the data set with Escherichia coli) was inactive. Also, in data set [2], the “inhibition zone (IZ)” value came out at 0 mm. Further, the viability at 700 µM in [4] is 100%.
Turning to `O=C(O)c1cnc2c(cnn2-c2ccccc2)c1Nc1ccccc1F`, the result in data set [7] was inactive.
Consider `COc1ccc(Nc2c(C(=O)O)cnc3sccc23)cc1`, for which the result (in the data set with Serratia marcescens; with Proteus mirabilis; in the data set with Pseudomonas aeruginosa; in the data set with Enterobacter cloacae; in [1]; in the data set on Klebsiella pneumoniae) was inactive. Moreover, the result in the data set on Enterococcus faecalis and in the data set with Escherichia coli was inactive. Besides, the “inhibition zone (IZ)” value in [2] was found to be 0 mm. Also, the viability at 700 µM in [4] stood at 100%.
Turning to `O=C(O)c1cnc2sccc2c1Nc1ccc(Br)cc1`, the outcome (in the data set on Serratia marcescens; in the data set on Proteus mirabilis; with Pseudomonas aeruginosa; in the data set with Enterobacter cloacae; in data set [1]; with Klebsiella pneumoniae) was inactive. For the same compound, the result with Enterococcus faecalis and in the data set on Escherichia coli was inactive. Besides, the “inhibition zone (IZ)” value in data set [2] was found to be 0 mm. Further, the viability at 700 µM in data set [4] was 100%.
Turning to `O=C(O)c1cnc2c(cnn2-c2ccccc2)c1Nc1cccc(Cl)c1`, the outcome (with Serratia marcescens; in the data set with Proteus mirabilis; in the data set with Pseudomonas aeruginosa; in the data set on Enterobacter cloacae; in [1]; in the data set with Klebsiella pneumoniae) was inactive. Further, the result with Enterococcus faecalis and in the data set with Escherichia coli was inactive. The “inhibition zone (IZ)” value in [2] worked out at 17 mm. Also, the MIC in [3] was 16 µg/mL (≈ 43.9 µM). Besides, the viability at 700 µM in data set [4] was found to be 100%.
As for `O=C(O)c1cnc2sccc2c1Nc1cccc(F)c1`, the result (in the data set on Serratia marcescens; in the data set on Proteus mirabilis; in the data set on Pseudomonas aeruginosa; in the data set with Enterobacter cloacae; in data set [1]; in the data set with Klebsiella pneumoniae) was inactive. The result in the data set on Enterococcus faecalis and with Escherichia coli was inactive. The “inhibition zone (IZ)” value in data set [2] was found to be 0 mm. The viability at 700 µM in [4] amounted to 100%.
In the case of `O=C(O)c1cnc2sccc2c1Nc1ccc(F)cc1`, the result (with Serratia marcescens; in the data set on Proteus mirabilis; with Pseudomonas aeruginosa; in the data set with Enterobacter cloacae; in data set [1]; in the data set with Klebsiella pneumoniae) was inactive. Besides, the result with Enterococcus faecalis and in the data set on Escherichia coli was inactive. In addition, the “inhibition zone (IZ)” value in data set [2] was found to be 0 mm. The viability at 700 µM in data set [4] stood at 100%.
Turning to `O=C(O)c1cnc2c(cnn2-c2ccccc2)c1Nc1ccc([N+](=O)[O-])cc1`, the result (with Serratia marcescens; in the data set on Proteus mirabilis; in the data set on Pseudomonas aeruginosa; in the data set on Enterobacter cloacae; in [1]; in the data set with Klebsiella pneumoniae) was inactive. For the same compound, the result with Enterococcus faecalis and with Escherichia coli was inactive. The “inhibition zone (IZ)” value in [2] is listed as 0 mm. In addition, the viability at 700 µM in data set [4] worked out at 88%.
For the compound `O=C(O)c1cnc2sccc2c1Nc1cccc(Br)c1`, the outcome (in the data set with Serratia marcescens; in the data set with Proteus mirabilis; with Pseudomonas aeruginosa; with Enterobacter cloacae; in data set [1]; in the data set on Klebsiella pneumoniae) was inactive. Further, the result in the data set with Enterococcus faecalis and in the data set on Escherichia coli was inactive. Further, the “inhibition zone (IZ)” value in [2] is given as 0 mm. Moreover, the viability at 700 µM in data set [4] was 100%.
With `O=C(O)c1cnc2sccc2c1Nc1cccc([N+](=O)[O-])c1`, the outcome (in the data set with Serratia marcescens; with Proteus mirabilis; with Pseudomonas aeruginosa; with Enterobacter cloacae; in [1]; in the data set on Klebsiella pneumoniae) was inactive. Moreover, the result with Enterococcus faecalis and in the data set on Escherichia coli was inactive. Moreover, the “inhibition zone (IZ)” value in data set [2] is 0 mm. Further, in [4], the viability at 700 µM is 100%.
Regarding `COc1cccc(Nc2c(C(=O)O)cnc3c2cnn3-c2ccccc2)c1`, the outcome (with Serratia marcescens; in the data set with Proteus mirabilis; in the data set with Pseudomonas aeruginosa; in the data set with Enterobacter cloacae; in [1]; in the data set on Klebsiella pneumoniae) was inactive. In addition, the result in the data set on Enterococcus faecalis and with Escherichia coli was inactive. Further, the “inhibition zone (IZ)” value in data set [2] is recorded as 15 mm. This compound also yielded an MIC in [3] of 16 µg/mL (≈ 44.4 µM). The viability at 700 µM in data set [4] came out at 100%.
